Measured values published in ChEMBL document CHEMBL4118273, “Design, Synthesis, and Biological Evaluation of Pyrimido[4,5- d]pyrimidine-2,4(1 H,3 H)-diones as Potent and Selective Epidermal Growth Factor Receptor (EGFR) Inhibitors against L858R/T790M Resistance Mutation” (J Med Chem, 2018).

How the values were obtained:
[1] = Tmax in ICR mouse at 10 mg/kg, po by LC-MS/MS analysis; assay type: ADME, organism-based; settings: in vivo
A-431 = assay: Growth inhibition of human A431 cells xenografted in Balb/c mouse at 50 mg/kg/day, po for 14 days measured every 2 to 3 days during compound dosing relative to control; assay type: organism-based; settings: A-431, po, read-out: GI
Summary of the method: (§1)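 BALB/c mice, 4–6 weeks old, implanted subcutaneously in the right flank with about 2 × 10^6 H1975 or A431 cells grown in RPMI-1640 with 10% FBS. At 200–400 mm3 tumors, mice were randomized (six/group) and dosed orally once daily with vehicle or inhibitor for 14 days. Caliper volumes, V = L×W²/2, were taken every 2–3 days; means ± SEM, Student's t test vs vehicle.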

[2] = target: T1, Epidermal growth factor receptor (Homo sapiens, UniProt P00533); assay: Inhibition of recombinant human GST-tagged EGFR (668 to 1210 residues) expressed in baculovirus expression system using Poly(Glu,Tyr)4:1 as substrate after 1 hr by ELISA
[3] = target: T1, Epidermal growth factor receptor; assay: Inhibition of wild type EGFR phosphorylation in EGF-stimulated human A431 cells up to 1000 nM by Western blot method
Summary of the method: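 A431 cells lysed in Tris-HCl pH 6.8 buffer with DTT, SDS and glycerol; equal protein amounts resolved on 8% SDS-PAGE, transferred to nitrocellulose and probed for p-EGFR (Y1068), total EGFR, p-AKT (Ser473), total AKT and GAPDH.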

[4] = AUC (0 to infinity) in ICR mouse at 1 mg/kg, iv by LC-MS/MS analysis; assay type: ADME, organism-based; design: dose 1 mg/kg, route intravenous, time infinity; settings: in vivo
[5] = Apparent volume of distribution in ICR mouse at 1 mg/kg, iv by LC-MS/MS analysis; assay type: ADME, organism-based; settings: in vivo, read-out: Vz
Mus musculus = assay: Toxicity in Balb/c mouse xenografted with human NCI-H1975 cells assessed as body weight loss at 50 mg/kg/day, po once daily for 14 days measured every 2 to 3 days during compound dosing; assay type: organism-based; settings: in vivo
Summary of the method: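 A431 or H1975 cells were grown in RPMI-1640 with 10% FBS, and about 2 × 10^6 cells were implanted subcutaneously in the right flank of 4–6-week-old BALB/c mice. At 200–400 mm³, mice were randomized to vehicle or treated groups (n = 6). Dosing was oral, once daily, for 14 days. Body weights were recorded every 2–3 days.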

[6] = Apparent permeability from apical to basolateral side in MDCK2 cells at 2 uM after 2.5 hrs by LC-MS/MS method; assay type: ADME, cell-based, Canis lupus familiaris, MDCK-II; settings: dog, MDCK
[7] = AUC (0 to t) in ICR mouse at 1 mg/kg, iv by LC-MS/MS analysis; assay type: ADME, organism-based; settings: in vivo
NCI-H1975 = assay: Antitumor activity against human NCI-H1975 cells xenografted in Balb/c mouse assessed as tumor growth inhibition at 50 mg/kg/day, po once daily for 14 days measured every 2 to 3 days during compound dosing relative to control; assay type: functional; settings: read-out: TGI; summary of the method: as §1
Homo sapiens = organism: Homo sapiens; assay: Selectivity index, ratio of IC50 for human A431 cells harboring wild type EGFR to IC50 for human NCI-H1975 cells harboring EGFR L858R/T790M double mutant
Summary of the method: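 Cell growth inhibition measured by sulforhodamine B colorimetric assay in H1975 (EGFR L858R/T790M) and A431 (overexpressed wild-type EGFR) cells; IC50 values are means ± SD of at least three independent determinations. Selectivity is taken as the A431:H1975 IC50 ratio.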

T1 sequence (P00533 whole entry, the tested form may be a part): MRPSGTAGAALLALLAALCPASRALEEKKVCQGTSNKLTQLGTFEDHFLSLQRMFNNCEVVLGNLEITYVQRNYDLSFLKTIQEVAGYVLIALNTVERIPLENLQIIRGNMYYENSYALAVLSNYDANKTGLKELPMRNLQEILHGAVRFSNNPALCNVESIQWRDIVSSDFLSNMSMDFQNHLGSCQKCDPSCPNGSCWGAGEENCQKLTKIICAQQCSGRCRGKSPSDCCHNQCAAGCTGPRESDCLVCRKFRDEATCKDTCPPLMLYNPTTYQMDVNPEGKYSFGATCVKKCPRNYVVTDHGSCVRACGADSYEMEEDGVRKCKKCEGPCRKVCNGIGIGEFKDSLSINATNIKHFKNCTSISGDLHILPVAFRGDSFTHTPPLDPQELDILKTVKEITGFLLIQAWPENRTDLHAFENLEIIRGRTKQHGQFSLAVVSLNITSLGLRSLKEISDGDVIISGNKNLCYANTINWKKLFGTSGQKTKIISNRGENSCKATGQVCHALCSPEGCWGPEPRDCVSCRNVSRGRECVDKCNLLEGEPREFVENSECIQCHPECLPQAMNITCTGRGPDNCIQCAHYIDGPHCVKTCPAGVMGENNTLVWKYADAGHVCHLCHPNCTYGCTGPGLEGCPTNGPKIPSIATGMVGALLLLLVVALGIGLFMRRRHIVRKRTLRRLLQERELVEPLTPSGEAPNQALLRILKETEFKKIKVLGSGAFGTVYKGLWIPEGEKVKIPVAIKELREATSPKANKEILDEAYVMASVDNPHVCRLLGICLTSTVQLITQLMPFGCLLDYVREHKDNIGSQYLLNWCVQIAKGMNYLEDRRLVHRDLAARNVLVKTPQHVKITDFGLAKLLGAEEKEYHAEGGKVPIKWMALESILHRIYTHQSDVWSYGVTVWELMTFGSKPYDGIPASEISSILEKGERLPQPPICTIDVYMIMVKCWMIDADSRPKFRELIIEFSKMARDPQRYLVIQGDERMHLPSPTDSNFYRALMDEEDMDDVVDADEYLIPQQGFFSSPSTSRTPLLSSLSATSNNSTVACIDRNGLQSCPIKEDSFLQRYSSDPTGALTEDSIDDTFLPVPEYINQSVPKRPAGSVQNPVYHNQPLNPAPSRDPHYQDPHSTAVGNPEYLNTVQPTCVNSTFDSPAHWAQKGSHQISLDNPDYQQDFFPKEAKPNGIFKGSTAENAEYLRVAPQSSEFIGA

`C=CC(=O)Nc1cccc(-n2c(=O)n(C(C)C)c(=O)c3cnc(Nc4ccc(N5CCN(C)CC5)cc4OC)nc32)c1` gave a Tmax [1] of 2 h, an inhibition at 50 mg/kg (A-431) of 37% and an IC50 [2] of 79 nM. The “inhibition (INH)” value [3] was “Not Active”, the AUC(0-inf) [4] was 186 ng·h/mL and the Vd [5] was 4.53 L/kg. The Activity (Mus musculus) was “Non-Toxic”, the Papp A→B at 2.5 h, 2 µM [6] was 1.5 ×10⁻⁶ cm/s and the AUC(0-t) [7] was 181 ng·h/mL. The inhibition in vivo at 50 mg/kg/day (NCI-H1975) was 73% and the Ratio IC50 (Homo sapiens) was 36.
